According to PMC12325899 (Scientific Reports, 2025):
Blank lines part the entries; values can stand above or below the compound they belong to.

Columns and labels:
BCRP [1] = details: cited from earlier work
BCRP [2] = molecular target: T1, BCRP (Rattus norvegicus, UniProt Q80W57); assay: In vivo pharmacokinetic interaction with the BCRP substrate sulfasalazine; set-up: species or system Sprague-Dawley (SD) rats; details: rats; for half-life: male, Sprague-Dawley, rat, plasma, po, 2 mg/kg, t1/2 of sulfasalazine; for increase of sulfasalazine AUClast versus sulfasalazine alone / increase of sulfasalazine Cmax versus sulfasalazine alone: flavonol 5 mg/kg co-administered with sulfasalazine 2 mg/kg oral
T1 sequence (Q80W57 1-657): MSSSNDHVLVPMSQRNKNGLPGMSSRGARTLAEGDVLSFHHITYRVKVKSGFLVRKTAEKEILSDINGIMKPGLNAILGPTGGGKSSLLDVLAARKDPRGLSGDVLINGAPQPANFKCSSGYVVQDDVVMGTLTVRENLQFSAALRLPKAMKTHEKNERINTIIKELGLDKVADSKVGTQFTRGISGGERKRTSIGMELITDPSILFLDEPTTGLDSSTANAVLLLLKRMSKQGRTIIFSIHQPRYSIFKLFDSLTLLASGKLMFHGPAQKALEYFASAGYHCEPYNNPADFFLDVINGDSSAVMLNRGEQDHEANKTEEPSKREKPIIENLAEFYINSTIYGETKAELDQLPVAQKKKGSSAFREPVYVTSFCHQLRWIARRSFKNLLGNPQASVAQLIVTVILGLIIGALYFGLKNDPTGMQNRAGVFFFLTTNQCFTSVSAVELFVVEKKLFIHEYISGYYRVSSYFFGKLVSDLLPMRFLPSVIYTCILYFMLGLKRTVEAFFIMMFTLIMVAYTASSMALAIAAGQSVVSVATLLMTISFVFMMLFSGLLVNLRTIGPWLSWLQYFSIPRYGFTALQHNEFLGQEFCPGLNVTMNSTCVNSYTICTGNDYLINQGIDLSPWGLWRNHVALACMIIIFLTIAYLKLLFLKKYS
Method in brief: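 Male SD rats (8 weeks, 250–270 g), acclimatized 1 week and fasted overnight with water, n = 5/group. Oral sulfasalazine 2 mg/kg alone or co-administered with test flavonol 5 mg/kg. Plasma was separated at 4 °C and sulfasalazine measured by LC-MS/MS after methanol precipitation with IS. Noncompartmental analysis: AUClast by trapezoidal rule, Cmax observed. Groups were compared with Student's t-test; mean ± SD.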

BCRP [3] = details: read-out: IC50 for BCRP inhibition; cited from earlier work
BCRP [4] = details: amentoflavone 30 mg/kg co-administered with mitoxantrone, rats; cited from earlier work
MDCKII-BCRP cells = assay: Reversal of BCRP-mediated resistance to SN-38; format: cell-based, canine; details: flavonol 5 µM; CC50 in MDCKII-BCRP comparable to mock cells
BCRP [5] = molecular target: T2, BCRP (Homo sapiens, UniProt Q9UNQ0); assay: BCRP inhibition, prazosin accumulation assay in MDCKII-BCRP cells; details: for IC50: IC50 on BCRP activity, prazosin 5 µM, 20 min, MDCKII-BCRP; for inhibition at 20 min, 2 µM: human, pH 7.4
T2 sequence (Q9UNQ0 1-655): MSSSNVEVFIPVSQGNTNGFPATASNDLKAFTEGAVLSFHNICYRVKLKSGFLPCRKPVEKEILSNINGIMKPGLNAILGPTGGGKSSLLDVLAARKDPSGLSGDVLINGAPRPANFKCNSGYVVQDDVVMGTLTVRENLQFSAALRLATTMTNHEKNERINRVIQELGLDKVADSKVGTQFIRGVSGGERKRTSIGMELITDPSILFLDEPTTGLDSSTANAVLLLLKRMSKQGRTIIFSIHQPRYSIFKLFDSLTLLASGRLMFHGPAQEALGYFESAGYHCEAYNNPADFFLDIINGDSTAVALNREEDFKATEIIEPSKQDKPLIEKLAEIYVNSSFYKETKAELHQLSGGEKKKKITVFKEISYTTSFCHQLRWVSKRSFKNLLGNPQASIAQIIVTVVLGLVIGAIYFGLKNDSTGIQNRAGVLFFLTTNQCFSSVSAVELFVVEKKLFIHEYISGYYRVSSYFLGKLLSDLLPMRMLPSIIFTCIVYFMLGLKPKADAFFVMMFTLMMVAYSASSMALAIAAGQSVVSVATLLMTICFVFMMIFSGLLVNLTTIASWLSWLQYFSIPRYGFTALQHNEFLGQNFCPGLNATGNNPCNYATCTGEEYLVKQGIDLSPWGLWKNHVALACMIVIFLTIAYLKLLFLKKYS

[6] = Plasma pharmacokinetics of the flavonols after oral co-administration; format: in vivo, Sprague-Dawley (SD) rats; details: male, Sprague-Dawley, rat, 5 mg/kg
Method in brief: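 Fasted male SD rats (8 weeks, 250–270 g; n = 5) were dosed orally with test flavonol 5 mg/kg together with sulfasalazine 2 mg/kg. Flavonol in plasma was quantified by LC-MS/MS: methanol/IS protein precipitation, C18 gradient of ammonium formate and formic acid–acetonitrile. Noncompartmental parameters: AUClast by trapezoidal rule, AUCinf by extrapolation, Cmax/Tmax observed, t1/2 from terminal slope; mean ± SD.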

BCRP [7] = details: cited from earlier work; remark: listed apart in the source

Structure (SMILES): COc1cc(Nc2ncc(F)c(Nc3ccc4c(n3)N(COP(=O)(O)O)C(=O)C(C)(C)O4)n2)cc(OC)c1OC [Fostamatinib]
- increase of the plasma concentration of rosuvastatin (BCRP [1]): approximately two-fold

- half-life (BCRP [2]; sulfasalazine 2 mg/kg oral + 3,4’-dimethoxyflavone 5 mg/kg): 1.76 ± 0.29 h
- half-life (BCRP [2]; sulfasalazine 2 mg/kg oral + 3,6,3’,4’-tetramethoxyflavone 5 mg/kg): 2.34 ± 1.23 h
Structure (SMILES): O=C(O)c1cc(/N=N/c2ccc(S(=O)(=O)Nc3ccccn3)cc2)ccc1O [Sulfasalazine, sulfasalazine, reference compound]

Structure (SMILES): O=c1cc(-c2ccc(O)c(-c3c(O)cc(O)c4c(=O)cc(-c5ccc(O)cc5)oc34)c2)oc2cc(O)cc(O)c12 [amentoflavone]
- IC50 (BCRP [3]): ~4 µM
- increase of the AUC of mitoxantrone (BCRP [4]): 1.23 fold

- IC50 (BCRP [5]): < 5 µM
Structure (SMILES): O=c1c(O)c(-c2cccc(O)c2)oc2cc(O)ccc12 [compound 8, 3,7,3’-Trihydroxyflavone]
- reversal of BCRP-mediated resistance to SN-38 (MDCKII-BCRP cells): almost completely reversed BCRP-mediated resistance to SN-38

- IC50 (BCRP [5]): > 10 µM
Structure (SMILES): O=c1c(O)c(-c2ccc(O)cc2O)oc2cc(O)cc(O)c12 [compound 31, 3,5,7,2’,4’-Pentahydroxyflavone]

- IC50 (BCRP [5]): < 5 µM
Structure (SMILES): Cc1c(O)cc(O)c2c(=O)c(O)c(-c3ccc(O)c(O)c3)oc12 [compound 32, 3,5,7,3’,4’-Pentahydroxy-8-methylflavone]

- IC50 (BCRP [5]): > 10 µM
Structure (SMILES): COc1ccc2oc(-c3cccc(OC)c3OC)c(OC)c(=O)c2c1 [compound 47, 3,6,2’,3’-Tetramethoxyflavone]

- IC50 (BCRP [5]): < 5 µM
Structure (SMILES): COc1ccc(-c2oc3cc(O)cc(O)c3c(=O)c2OC)cc1O [compound 48, 5,7,3’-Trihydroxy-3,4’-dimethoxyflavone]

- IC50 (BCRP [5]): < 5 µM
Structure (SMILES): COc1cc(O)c2c(=O)c(OC)c(-c3ccc(OC)c(OC)c3)oc2c1 [compound 50, 5-Hydroxy-3,7,3’,4’-tetramethoxyflavone]
- reversal of BCRP-mediated resistance to SN-38 (MDCKII-BCRP cells): almost completely reversed BCRP-mediated resistance to SN-38

- IC50 (BCRP [5]): < 5 µM
Structure (SMILES): COc1ccc(-c2oc3cc(OC)c(O)c(OC)c3c(=O)c2OC)cc1O [compound 52, 6,3’-Dihydroxy-3,5,7,4’-tetramethoxyflavone]

- IC50 (BCRP [5]): < 5 µM
Structure (SMILES): COc1ccc(-c2oc3cc(OC)c(OC)c(OC)c3c(=O)c2OC)cc1 [compound 53, 3,5,6,7,4’-Pentamethoxyflavone]

- IC50 (BCRP [5]): < 5 µM
Structure (SMILES): O=c1c(O)c(-c2ccccc2)oc2cc(O)ccc12 [compound no. 7, 3,7-Dihydroxyflavone]

- IC50 (BCRP [5]): < 5 µM
- inhibition at 20 min, 2 µM (BCRP [5]): 45.9%
Structure (SMILES): O=c1c(O)c(-c2ccc(O)c(O)c2)oc2cc(O)cc(O)c12 [compound no. 27, 3,5,7,3’,4’-Pentahydroxyflavone]

- inhibition at 20 min, 2 µM (BCRP [5]): 45.5%
Structure (SMILES): COc1cc(-c2oc3cc(O)cc(O)c3c(=O)c2O)ccc1O [compound no. 29, 3,5,7,4’-Tetrahydroxy-3’-methoxyflavone]

- increase of sulfasalazine AUClast versus sulfasalazine alone (BCRP [2]): 1.79 fold
- increase of sulfasalazine Cmax versus sulfasalazine alone (BCRP [2]): approximately 1.83 fold
- AUC(0-t) [6]: 12.4 ± 5 ng·h/mL
- Cmax [6]: 13.5 ± 8.8 ng/mL
- half-life [6]: 0.54 ± 0.15 h
Structure (SMILES): COc1ccc(-c2oc3ccccc3c(=O)c2OC)cc1 [compound no. 37, 3,4’-Dimethoxyflavone]

- IC50 (BCRP [5]): < 5 µM
- inhibition at 20 min, 2 µM (BCRP [5]): 45.2%
Structure (SMILES): COc1ccc2c(=O)c(OC)c(-c3ccc(O)c(OC)c3)oc2c1 [compound no. 43, 4’-Hydroxy-3,7,3’-trimethoxyflavone]
- reversal of BCRP-mediated resistance to SN-38 (MDCKII-BCRP cells): almost completely reversed BCRP-mediated resistance to SN-38

- increase of sulfasalazine AUClast versus sulfasalazine alone (BCRP [2]): 1.74 fold
- increase of sulfasalazine Cmax versus sulfasalazine alone (BCRP [2]): 2.02 fold
- AUC(0-t) [6]: 22.3 ± 1.6 ng·h/mL
- Cmax [6]: 13.3 ± 0.6 ng/mL
- half-life [6]: 2.24 ± 0.17 h
- IC50 (BCRP [5]): < 5 µM
- inhibition at 20 min, 2 µM (BCRP [5]): 49.9%
Structure (SMILES): COc1ccc2oc(-c3ccc(OC)c(OC)c3)c(OC)c(=O)c2c1 [compound no. 46, 3,6,3’,4’-Tetramethoxyflavone]
- reversal of BCRP-mediated resistance to SN-38 (MDCKII-BCRP cells): almost completely reversed BCRP-mediated resistance to SN-38

- IC50 (BCRP [5]): < 5 µM
- inhibition at 20 min, 2 µM (BCRP [5]): 52%
Structure (SMILES): COc1ccc(-c2oc3cc(OC)c(OC)c(OC)c3c(=O)c2OC)cc1OC [compound no. 54, 3,5,6,7,3’,4’-Hexamethoxyflavone]

Structure (SMILES): O=c1[nH]c(=O)c2c[nH]nc2[nH]1 [oxypurinol]
- prolongation of half-life (BCRP [7]; individuals homozygous for the p.Q141K variant): 1.8 fold

Structure (SMILES): CC(C)c1nc(N(C)S(C)(=O)=O)nc(-c2ccc(F)cc2)c1/C=C/[C@@H](O)C[C@@H](O)CC(=O)O [rosuvastatin, reference compound]
- increase in maximum plasma concentration (BCRP [7]; 421CA or 421AA genotypes versus 421CC wild-type homozygous genotype): 1.9 fold
